ChEMBL document CHEMBL4425177, “Effects of stereochemistry, saturation, and hydrocarbon chain length on the ability of synthetic constrained azacyclic sphingolipids to trigger nutrient transporter down-regulation, vacuolation, and cell death” (Bioorg Med Chem, 2016)

Tests used:
FL5.12 [1] = assay: Cytotoxicity against mouse FL5.12A cells after 48 hrs by DAPI staining-based flow cytometric analysis; assay type: functional, cell-based; conditions: FL5.12, 48 h
FL5.12 [2] = assay: Downregulation of CD98 expression level in mouse FL5.12A cells at 2.5 uM measured at 3 hrs by flow cytometric analysis; assay type: functional
Outline: (§1)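 FL5.12 cells treated at 2.5 µM. Nutrient transporter loss measured as mean ± SEM. Vacuolation scored semi-quantitatively from 0 to 84, roughly twice the percent of cytosol occupied by vacuoles, mean ± SEM.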

FL5.12 [3] = assay: Induction of vacuolation in mouse FL5.12A cells assessed as vacuolation score at 2.5 uM measured at 3 hrs by fluorescence microscopic analysis; assay type: functional; outline: as §1
FL5.12 [4] = assay: Downregulation of CD98 expression level in mouse FL5.12A cells at 50 uM measured at 3 hrs by flow cytometric analysis
FL5.12 [5] = assay: Induction of vacuolation in mouse FL5.12A cells assessed as vacuolation score at 50 uM measured at 3 hrs by fluorescence microscopic analysis; assay type: functional
FL5.12 [6] = assay: Induction of vacuolation in mouse FL5.12A cells assessed as vacuolation score at 30 uM measured at 3 hrs by fluorescence microscopic analysis; assay type: functional
FL5.12 [7] = assay: Downregulation of CD98 expression level in mouse FL5.12A cells at 30 uM measured at 3 hrs by flow cytometric analysis; assay type: functional

With `CCCCCCCCc1ccc(CO[C@@H]2CN[C@@H](CO)C2)cc1.Cl` the IC50 (FL5.12 [1]) was 2 µM, the Activity (FL5.12 [2]) was 63% and the Activity (FL5.12 [3]) was 33.
With `CCCCCCCCc1ccc(CCC(N)(CO)CO)cc1` [FINGOLIMOD] the IC50 (FL5.12 [1]) was 2.4 µM, the Activity (FL5.12 [2]) was 68% and the Activity (FL5.12 [3]) was 82.
Molecule `CCCCCC/C=C/c1ccc(CO[C@H]2C[C@H](CO)N(C)C2)cc1.Cl` has an IC50 (FL5.12 [1]) of 1.9 µM, an Activity (FL5.12 [2]) of 31% and an Activity (FL5.12 [3]) of 26.
Work on `CCCCCCCCc1ccc(CO[C@H]2CN[C@H](CO)C2)cc1.Cl` yielded an IC50 (FL5.12 [1]) of 3 µM, an Activity (FL5.12 [2]) of 48% and an Activity (FL5.12 [3]) of 47.
`CCCCCCCCCCCCc1ccc(CO[C@@H]2CN[C@@H](CO)C2)cc1.Cl` was tested, and the IC50 (FL5.12 [1]) was 10.1 µM, the Activity (FL5.12 [2]) was 13% and the Activity (FL5.12 [3]) was 3.
In the case of `CCCCCCCCCCCCO[C@H]1CN[C@H](CO)C1.Cl`, the IC50 (FL5.12 [1]) is reported as 2.5 µM, the Activity (FL5.12 [2]) is reported as 45% and the Activity (FL5.12 [3]) is reported as 36.
For `CCCCCCCCCCCCO[C@@H]1CN[C@@H](CO)C1.Cl`, the IC50 (FL5.12 [1]) was 1.2 µM, the Activity (FL5.12 [2]) was 57% and the Activity (FL5.12 [3]) was 53.
For `CCCCCCCCc1ccc(CO[C@H]2C[C@H](CO)N(C(C)=O)C2)cc1`, the Activity (FL5.12 [4]) was 37%, the IC50 (FL5.12 [1]) was 29.7 µM and the Activity (FL5.12 [5]) was 1.
With `CCCCCCCCC/C=C/CO[C@@H]1CN[C@@H](CO)C1.Cl` the IC50 (FL5.12 [1]) was 2.6 µM, the Activity (FL5.12 [2]) was 34% and the Activity (FL5.12 [3]) was 9.
In the case of `CCCCCC/C=C/c1ccc([C@H]2CCN[C@@H]2CO)cc1.Cl`, the IC50 (FL5.12 [1]) is reported as 1.7 µM, the Activity (FL5.12 [2]) is reported as 58% and the Activity (FL5.12 [3]) is reported as 84.
`CCCCCCCCc1ccc(CO[C@H]2C[C@H](CO)N(C(=N)N)C2)cc1.Cl.Cl` gave an IC50 (FL5.12 [1]) of 14.2 µM, an Activity (FL5.12 [6]) of 0 and an Activity (FL5.12 [7]) of 35%.
With `CCCCCCCCc1ccc([C@H]2CCN[C@@H]2CO)cc1.Cl` the IC50 (FL5.12 [1]) was 1.9 µM, the Activity (FL5.12 [2]) was 54% and the Activity (FL5.12 [3]) was 81.
For `CCCCCCCCCCc1ccc(CO[C@H]2CN[C@H](CO)C2)cc1.Cl`, the IC50 (FL5.12 [1]) was 3.6 µM, the Activity (FL5.12 [2]) was 28% and the Activity (FL5.12 [3]) was 36.
Work on `CCCCCC/C=C/c1ccc(CO[C@H]2CN[C@H](CO)C2)cc1.Cl` yielded an IC50 (FL5.12 [1]) of 2.4 µM, an Activity (FL5.12 [2]) of 41% and an Activity (FL5.12 [3]) of 70.
`CCCCCCCCCCCCC/C=C/[C@@H](O)[C@H](CO)NC(C)=O` (stereo in doubt; 9) showed an Activity (FL5.12 [4]) of 47%, an IC50 (FL5.12 [1]) of 33 µM and an Activity (FL5.12 [5]) of 0.
With `CCCCCCCCCCCCc1ccc(CO[C@H]2CN[C@H](CO)C2)cc1.Cl` the IC50 (FL5.12 [1]) was 3.9 µM, the Activity (FL5.12 [2]) was 14% and the Activity (FL5.12 [3]) was 30.
With `CCCCCCCCCCCC/C=C/c1ccc(CO[C@H]2CN[C@H](CO)C2)cc1.Cl` the IC50 (FL5.12 [1]) was 7.3 µM, the Activity (FL5.12 [2]) was 20% and the Activity (FL5.12 [3]) was 1.
`CCCCCCCCCCCCCCc1ccc(CO[C@H]2CN[C@H](CO)C2)cc1.Cl` was tested, and the IC50 (FL5.12 [1]) was 5.7 µM, the Activity (FL5.12 [2]) was 19% and the Activity (FL5.12 [3]) was 3.
`CCCCCC/C=C/c1ccc(CO[C@@H]2CN[C@@H](CO)C2)cc1.Cl` gave an IC50 (FL5.12 [1]) of 1.4 µM, an Activity (FL5.12 [2]) of 64% and an Activity (FL5.12 [3]) of 27.
`CCCCCCCCCC/C=C/c1ccc(CO[C@H]2CN[C@H](CO)C2)cc1.Cl` was tested, and the IC50 (FL5.12 [1]) was 2.4 µM, the Activity (FL5.12 [2]) was 40% and the Activity (FL5.12 [3]) was 76.
`CCCCCCCCCCCCC/C=C/[C@@H](O)[C@H](CO)N(C)C` [DIMETHYLSPINGOSINE] gave an IC50 (FL5.12 [1]) of 0.8 µM, an Activity (FL5.12 [2]) of 69% and an Activity (FL5.12 [3]) of 72.
For `CCCCCCCCCCCCCCC[C@@H](O)[C@@H](N)CO` [DIHYDROSPINGOSINE], the IC50 (FL5.12 [1]) was 3.5 µM, the Activity (FL5.12 [2]) was 47% and the Activity (FL5.12 [3]) was 38.
`CCCC/C=C/c1ccc(CO[C@H]2CN[C@H](CO)C2)cc1.Cl` gave an IC50 (FL5.12 [1]) of 5.7 µM, an Activity (FL5.12 [2]) of 9% and an Activity (FL5.12 [3]) of 5.
`CCCCCCCCCCCC/C=C/c1ccc(CO[C@@H]2CN[C@@H](CO)C2)cc1.Cl` showed an IC50 (FL5.12 [1]) of 5.1 µM, an Activity (FL5.12 [2]) of 19% and an Activity (FL5.12 [3]) of 8.
For `CCCCCCCCc1ccc([C@@H]2CCN[C@H]2CO)cc1.Cl`, the IC50 (FL5.12 [1]) was 1.7 µM, the Activity (FL5.12 [2]) was 47% and the Activity (FL5.12 [3]) was 53.
In the case of `CCCCCCCCCCCCCCc1ccc(CO[C@@H]2CN[C@@H](CO)C2)cc1.Cl`, the IC50 (FL5.12 [1]) is reported as 10.5 µM, the Activity (FL5.12 [2]) is reported as 12% and the Activity (FL5.12 [3]) is reported as 4.
`CCCCCCCCc1ccc([C@H]2CCN(C(C)=O)[C@@H]2CO)cc1` was tested, and the IC50 (FL5.12 [1]) was 39.7 µM, the Activity (FL5.12 [2]) was 40% and the Activity (FL5.12 [3]) was 0.
`CCCCCCCCc1ccc(CO[C@@H]2C[C@@H](CO)N(C(=N)N)C2)cc1.Cl.Cl` was tested, and the IC50 (FL5.12 [1]) was 17.3 µM, the Activity (FL5.12 [6]) was 0 and the Activity (FL5.12 [7]) was 34%.
With `CCCCCCCCCCCCC/C=C/[C@@H](O)[C@@H](N)CO` [SPHINGOSINE] the IC50 (FL5.12 [1]) was 3.6 µM, the Activity (FL5.12 [2]) was 48% and the Activity (FL5.12 [3]) was 57.
`CCCCCC/C=C/c1ccc([C@H]2CCN(C(C)=O)[C@@H]2CO)cc1` showed an IC50 (FL5.12 [1]) of 46.2 µM, an Activity (FL5.12 [2]) of 40% and an Activity (FL5.12 [3]) of 2.
`CCCCCCCCC/C=C/CO[C@H]1CN[C@H](CO)C1.Cl` showed an IC50 (FL5.12 [1]) of 3.3 µM, an Activity (FL5.12 [2]) of 30% and an Activity (FL5.12 [3]) of 20.
Molecule `CCCCCCCCCC/C=C/c1ccc(CO[C@@H]2CN[C@@H](CO)C2)cc1.Cl` has an IC50 (FL5.12 [1]) of 2.8 µM, an Activity (FL5.12 [2]) of 52% and an Activity (FL5.12 [3]) of 33.
`CCCCCCc1ccc(CO[C@@H]2CN[C@@H](CO)C2)cc1.Cl` gave an IC50 (FL5.12 [1]) of 2.7 µM, an Activity (FL5.12 [2]) of 30% and an Activity (FL5.12 [3]) of 0.
Work on `CCCC/C=C/c1ccc(CO[C@@H]2CN[C@@H](CO)C2)cc1.Cl` yielded an IC50 (FL5.12 [1]) of 5.5 µM, an Activity (FL5.12 [2]) of 30% and an Activity (FL5.12 [3]) of 0.
